# Assay results published in ChEMBL document CHEMBL1121818, “Some reactions of 1,4-dihydropyridines with organic azides. Synthesis of 2,7-diazabicyclo[4.1.0]hept-3-enes with analgesic and antiprotozoal activity” (1981).
# Tests used:
# Format in all cases: functional
# Mus musculus [1] = experiment: Analgesic activity was measured on phenylquinone writhing in mice at 64 mg/kg subcutaneous dose; settings: sc
# Outline: (§1)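 Male Swiss albino mice, 18-22 g, five per group. Compound suspended in physiological saline with Tween 80 and given sc. 30 min later, 0.03% phenyl-p-benzoquinone given ip at 0.1 mL/10 g body weight. Total writhes per animal counted against a vehicle-treated control group. % change = (writhes treated/writhes control) × 100 − 100.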
# Trichomonas vaginalis = experiment: Compound was measured as concentration of compound required for 90% growth inhibition of Trichomonas vaginalis
# Outline: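 Tube dilution in modified TYM basal medium, with compound added in µg/mL of medium. Inoculum 1 × 10^5/mL T. vaginalis trophozoites pre-grown 48 h in the same medium. Incubated 24 and 48 h at 35 °C. Aliquots diluted in saline with 1% formaldehyde and counted in a Speirs-Levy chamber. MIC is the lowest concentration giving 90% growth inhibition.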
# Mus musculus [2] = experiment: Analgesic activity was measured on phenylquinone writhing in mice at 56 mg/kg subcutaneous dose; settings: sc; outline: as §1
# Mus musculus [3] = experiment: Analgesic activity was measured of phenylquinone writhing in mice at 4 mg/kg subcutaneous dose; settings: sc; outline: as §1
# Mus musculus [4] = experiment: Analgesic activity was measured of phenylquinone writhing in mice at 64 mg/kg subcutaneous dose; settings: sc; outline: as §1
# Mus musculus [5] = experiment: Analgesic activity was measured of phenylquinone writhing in mice at 32 mg/kg subcutaneous dose; settings: sc; outline: as §1
# Mus musculus [6] = experiment: Analgesic activity was measured of phenylquinone writhing in mice at 16 mg/kg subcutaneous dose; settings: sc; outline: as §1
# Mus musculus [7] = experiment: Analgesic activity was measured on phenylquinone writhing in mice at 128 mg/kg subcutaneous dose; settings: sc; outline: as §1
# Mus musculus [8] = experiment: Analgesic activity was measured of phenylquinone writhing in mice at 8 mg/kg subcutaneous dose; settings: sc; outline: as §1
# Mus musculus [9] = experiment: Analgesic activity was measured on phenylquinone writhing in mice at 50 mg/kg subcutaneous dose; settings: sc; outline: as §1
SMILES,MIC (Trichomonas vaginalis) [µg/mL],inhibition in vivo at 128 mg/kg (Mus musculus [7]) [%],other results
CN1C=CC[C@@H]2[C@H]1N2C#N,< 10,,inhibition in vivo at 64 mg/kg (Mus musculus [1]): 86%
CCC(=O)O[C@](Cc1ccccc1)(c1ccccc1)[C@H](C)CN(C)C [PROPOXYPHENE],,,inhibition in vivo at 56 mg/kg (Mus musculus [2]): 50%
CN1C=CC[C@@H]2[C@H]1N2S(=O)(=O)c1ccc(N)cc1 (stereo partly drawn),< 10,97,inhibition in vivo at 4 mg/kg (Mus musculus [3]): 23%; inhibition in vivo at 64 mg/kg (Mus musculus [4]): 78%; inhibition in vivo at 32 mg/kg (Mus musculus [5]): 69%; inhibition in vivo at 16 mg/kg (Mus musculus [6]): 45%; inhibition in vivo at 8 mg/kg (Mus musculus [8]): 40%
CN1C=CC[C@@H]2[C@H]1N2S(=O)(=O)c1ccccc1 (stereo partly drawn),< 10,,inhibition in vivo at 64 mg/kg (Mus musculus [1]): 92%
CC(=O)Nc1ccc(S(=O)(=O)N2[C@@H]3CC=CN(C)[C@@H]32)cc1 (stereo partly drawn),< 10,95,
O=S(=O)(c1ccccc1)N1[C@@H]2CC=CN[C@@H]21 (stereo partly drawn),,47,
CN1C=CC[C@@H]2[C@H]1N2S(C)(=O)=O (stereo partly drawn),< 10,50,
CC(=O)Oc1ccccc1C(=O)O [ASPIRIN],,,inhibition in vivo at 50 mg/kg (Mus musculus [9]): 50%
